The values that follow come from ChEMBL document CHEMBL1122206, “Use of adenine nucleotide derivatives to assess the potential of exo-active-site-directed reagents as species- or isozyme-specific enzyme inactivators. 5. Interactions of adenosine 5'-triphosphate derivatives with rat pyruvate kinases, Escherichia coli thymidine kinase, and yeast and rat …” (1982).

Test [1] addresses T1, Hexokinase-3 (Rattus norvegicus) (UniProt P27926).
T1 sequence (whole entry): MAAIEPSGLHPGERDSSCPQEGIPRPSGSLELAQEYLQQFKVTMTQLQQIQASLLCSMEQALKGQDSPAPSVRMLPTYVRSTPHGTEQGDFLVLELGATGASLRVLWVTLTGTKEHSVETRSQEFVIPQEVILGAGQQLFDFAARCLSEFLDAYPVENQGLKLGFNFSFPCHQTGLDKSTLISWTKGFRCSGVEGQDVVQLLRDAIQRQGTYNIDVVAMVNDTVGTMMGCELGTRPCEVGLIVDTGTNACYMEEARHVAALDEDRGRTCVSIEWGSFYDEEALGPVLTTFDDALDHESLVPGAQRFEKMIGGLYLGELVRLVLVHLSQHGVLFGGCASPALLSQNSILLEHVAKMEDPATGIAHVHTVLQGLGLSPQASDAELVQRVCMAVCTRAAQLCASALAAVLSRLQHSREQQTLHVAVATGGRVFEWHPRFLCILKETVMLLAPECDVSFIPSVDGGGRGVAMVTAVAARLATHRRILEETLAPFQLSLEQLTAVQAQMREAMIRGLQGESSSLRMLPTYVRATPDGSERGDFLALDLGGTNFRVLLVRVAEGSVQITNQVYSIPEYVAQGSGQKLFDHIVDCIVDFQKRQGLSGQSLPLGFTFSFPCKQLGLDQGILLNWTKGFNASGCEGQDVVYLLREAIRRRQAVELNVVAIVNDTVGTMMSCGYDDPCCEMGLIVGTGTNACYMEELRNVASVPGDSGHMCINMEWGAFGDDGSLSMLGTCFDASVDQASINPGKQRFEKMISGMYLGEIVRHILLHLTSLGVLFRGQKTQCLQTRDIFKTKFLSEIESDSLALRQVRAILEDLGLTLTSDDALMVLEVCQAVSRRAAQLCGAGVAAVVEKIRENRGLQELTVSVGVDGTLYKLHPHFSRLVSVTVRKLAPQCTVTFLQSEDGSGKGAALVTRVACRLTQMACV
As to the kind of experiment: Time dependent inhibition of Hexokinase type III activity after 6 h, at 22 degrees celsius, at 5 mM.

For test [2], the system named is Saccharomyces cerevisiae. The test is described as follows: Compound was tested for time dependent inhibition of hexokinase activity after 6 hr, at 0 degrees celsius, with 10 mM ATP derivative in yeast hexokinase.
Test [3] is described as follows: Substrate concentration for half maximal velocity was reported for rat hexokinase II. The method in brief:
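Coupled glucose-6-phosphate dehydrogenase/NADP assay: A340 rate at 22 °C in 0.05 M Tris-HCl pH 7.6 with 6.6 mM MgCl2, 10 mM α-D-glucose and 0.93 mM NADP, nucleotide varied. KM was taken from linear double-reciprocal plots. Rat HK I and III came from electrofocused, dialysed liver extract, HK II from dialysed muscle extract, and yeast HK was isoelectric-focused.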

The target of test [4] is Thymidine kinase (Escherichia coli) (UniProt P23331). As to the kind of experiment: Compound was tested for the loss of thymidine kinase activity from Escherichia coli after 6 hr at 0 degrees C at 10 mM.
Sequence of Thymidine kinase (Escherichia coli) (P23331 whole entry, looked up): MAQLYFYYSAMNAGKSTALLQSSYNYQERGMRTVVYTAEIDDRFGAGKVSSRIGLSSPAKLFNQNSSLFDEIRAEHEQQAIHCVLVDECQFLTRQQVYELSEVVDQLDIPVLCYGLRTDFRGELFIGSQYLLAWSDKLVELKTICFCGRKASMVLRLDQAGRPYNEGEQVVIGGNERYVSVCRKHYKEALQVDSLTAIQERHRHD
Test [5] is described as follows: Tested for the velocity of 2.8 mM compound relative to that of 2.8 mM MgATP in the assay. The method in brief: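 E. coli TK substrate test. 0.5 h after adding inhibitor, the mixture was diluted to 2.8 mM derivative in thymidine assay medium without ATP and with 1.42 mM MnCl2. Incubated 15 min at 37 °C, in the linear range. [14C]TMP formed was compared with that from 2.8 mM ATP under the same conditions.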

Test [6] can be described thus: Compound was tested for substrate constants with rat hexokinase. Maximal velocity Vmax was reported. The essentials: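 Rat HK I and HK III came from liver extract of an adult male Sprague-Dawley rat and were separated by electrofocusing and dialysed; HK II was dialysed muscle extract. The coupled assay ran at 22 °C in 0.05 M Tris-HCl pH 7.6 with 6.6 mM MgCl2, 10 mM glucose, 0.93 mM NADP and G6P dehydrogenase, read at 340 nm. Constants came from linear double-reciprocal plots.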

The target of test [7] is T2, Hexokinase-2 (Rattus norvegicus) (UniProt P27881).
T2 sequence (whole entry): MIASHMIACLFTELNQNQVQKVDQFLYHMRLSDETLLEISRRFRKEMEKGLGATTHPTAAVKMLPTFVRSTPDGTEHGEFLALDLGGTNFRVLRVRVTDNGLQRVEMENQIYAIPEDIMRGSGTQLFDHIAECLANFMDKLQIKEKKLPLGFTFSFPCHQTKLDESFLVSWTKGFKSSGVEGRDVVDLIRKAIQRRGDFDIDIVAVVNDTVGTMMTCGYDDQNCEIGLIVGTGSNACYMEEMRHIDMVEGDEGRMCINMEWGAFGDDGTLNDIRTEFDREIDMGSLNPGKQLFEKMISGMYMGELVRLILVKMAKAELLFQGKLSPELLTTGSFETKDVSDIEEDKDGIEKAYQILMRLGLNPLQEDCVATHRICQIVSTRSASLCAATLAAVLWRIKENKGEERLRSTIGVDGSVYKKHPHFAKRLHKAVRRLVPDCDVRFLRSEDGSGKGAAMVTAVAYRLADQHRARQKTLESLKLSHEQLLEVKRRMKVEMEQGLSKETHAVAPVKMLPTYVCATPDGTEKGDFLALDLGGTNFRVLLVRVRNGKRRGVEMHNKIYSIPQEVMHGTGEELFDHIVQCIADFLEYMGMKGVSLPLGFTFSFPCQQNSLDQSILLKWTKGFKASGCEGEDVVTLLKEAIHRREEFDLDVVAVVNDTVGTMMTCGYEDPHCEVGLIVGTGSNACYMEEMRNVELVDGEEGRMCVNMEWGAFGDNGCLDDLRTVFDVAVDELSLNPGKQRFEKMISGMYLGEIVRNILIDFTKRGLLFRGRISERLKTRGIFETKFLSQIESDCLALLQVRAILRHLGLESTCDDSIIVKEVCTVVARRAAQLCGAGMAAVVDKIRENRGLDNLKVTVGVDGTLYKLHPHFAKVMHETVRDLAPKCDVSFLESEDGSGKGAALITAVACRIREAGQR
As to the kind of experiment: Substrate activity against Rat hexokinase II as 1:1 Mg complex at 5.0 mM. The essentials: (§1)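 Hexokinase activity read at 22 °C as A340 change, coupled to glucose-6-phosphate dehydrogenase, in 0.05 M Tris-HCl pH 7.6 with 6.6 mM MgCl2, 10 mM α-D-glucose and 0.93 mM NADP. Donor was 5.0 mM MgATP derivative (1:1 Mg complex) in place of ATP. Yeast HK was isoelectric-focused. Rat HK I and III came from electrofocused liver extract, HK II from dialysed muscle extract.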

Test [8] deals with Saccharomyces cerevisiae. The test is described as follows: Substrate activity against yeast hexokinase as 1:1 Mg complexes at 5.0 mM. The method in brief:
as §1

As a reminder, the inhibition is the relative decrease from the control value, in per cent. A lower inhibition goes with a weak effect. One may read the Km as the substrate concentration at which the rate is half of its maximum. `Nc1ncnc2c1ncn2[C@@H]1O[C@H](COP(=O)(O)OP(=O)(O)OP(=O)(O)O)[C@@H](O)[C@H]1O`: the inhibition (in test [1]; with Saccharomyces cerevisiae [2]; in test [4]) was 0% throughout. In addition, in test [3], the Michaelis-Menten constant (Km) was determined as 710 µM. Besides, the Velocity in test [5] is 100%. The Vmax in test [6] came to 100%. Also, the Relative velocity (in test [7]; with Saccharomyces cerevisiae [8]) was 1 each time.
